Most compounds without a hit are left out; they make up all but 1.9% or so of the library.
NPY-Y1 PAM-ag – potentiators or agonists of human neuropeptide Y receptor Y1; P25929; NPY-Y1 expressing cells, potentiator/agonist activation; activation, % at 3.6 µM; 220,000 compounds, 0.37% hits; in the data active means activation above about 33%, passing the limit was not always enough;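 further: cells stimulated with NPY at EC10 then isoproterenol at EC100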
Target sequence (P25929 whole entry, looked up): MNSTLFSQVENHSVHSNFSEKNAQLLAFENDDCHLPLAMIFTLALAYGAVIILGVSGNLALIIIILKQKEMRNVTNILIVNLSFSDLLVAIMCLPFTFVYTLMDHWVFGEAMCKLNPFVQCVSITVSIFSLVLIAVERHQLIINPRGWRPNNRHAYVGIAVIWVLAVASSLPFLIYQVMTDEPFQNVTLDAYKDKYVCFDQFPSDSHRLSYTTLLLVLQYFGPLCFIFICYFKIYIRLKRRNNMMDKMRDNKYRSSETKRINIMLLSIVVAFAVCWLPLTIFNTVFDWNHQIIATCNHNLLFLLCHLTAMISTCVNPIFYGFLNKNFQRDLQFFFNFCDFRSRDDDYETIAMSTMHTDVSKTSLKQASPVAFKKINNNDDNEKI
NPY2 pot ag – human NPY-Y2 potentiation or agonism, primary screen. P49146. cells expressing NPY-Y2, potentiator/agonist read-out. activation, % at 3.6 µM. 220,000 compounds, 0.45% hits; in the data active means activation above about 27%;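 further: cells stimulated with NPY near EC25 plus isoproterenol at EC100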
NPY Y1 blocker – antagonists of human neuropeptide Y receptor Y1; HEK293-CNG Y1 cells, membrane potential fluorescence; NPY at EC95, then isoproterenol; inhibition, % at 3.6 µM; 200,000 compounds, 1% hits;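 active means inhibition above the campaign mean inhibition of all tested compounds plus 3 SD, cut at about 20% in these data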
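Material: HEK293 cells co-expressing NPY Y1 receptor and cyclic-nucleotide gated channel. Timing: compound incubation 1 h at room temperature, readout 45 min post-stimulation. Signal: fluorescence, membrane potential probe.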
NPY-Y2 antag – antagonists of human neuropeptide Y receptor Y2; P49146; NPY-Y2 expressing cells, antagonist mode; inhibition, % at 2.7 µM; 140,000 compounds, 0.99% hits; AID 793; in the data active means inhibition above about 17%
NPY-Y1 antag ct – counter-screen for NPY-Y2 antagonists: human NPY-Y1 antagonism | 710 compounds, 19% hits | inhibition, % at 3.6 µM | cell-based NPY-Y1 antagonism counterscreen | shares compounds with NPY-Y2 antag; in the data active means inhibition above about 20%;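 further: cells challenged with NPY then isoproterenol with cAMP sensed through a CNG channel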
NPY2 antag conf – confirmation of human neuropeptide Y receptor Y2 antagonists. shares compounds with NPY-Y2 antag. inhibition, % at 2.8 µM. AID 1257. HEK293 NPY-Y2 CNG channel, membrane potential fluorescence. 710 compounds, 32% hits;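 active means mean inhibition of triplicate wells above the hit cutoff set in the primary screen, cut at about 17% in these data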
Numbers stand for hits; 0 = inactive; - = no result given.

SMILES	NPY-Y1 PAM-ag	NPY2 pot ag	NPY Y1 blocker	NPY-Y2 antag	NPY-Y1 antag ct	NPY2 antag conf
CCOC(=O)N1CCN(CC(=O)Nc2sc(CC)cc2C(=O)c2ccc(OC)cc2)CC1	0	0	-	-	-	-
CC(/C=C1\SC(=S)N(NC(=O)c2ccc(C)cc2)C1=O)=C\c1ccccc1	0	0	0	19	0	20
COC(=O)c1ccc(CSc2nc3ccccc3c(=O)n2-c2ccc(OC)c(OC)c2)o1	0	0	0	0	-	-
CC(C)c1ccc(-c2nnn(Cc3nc4ccccc4s3)n2)cc1	0	0	0	22.9	0	23.3
c1ccc(-c2ccc(-c3cnc4n3CCCCC4)cc2)cc1	0	0	0	24	0	0
O=C(NCc1ccc2c(c1)OCO2)c1cc(-c2ccccc2Cl)on1	0	0	0	22	0	0
Cc1ccc2c(CC(=O)N3CCN(c4ccccc4)CC3)coc2c1	0	0	0	-	-	-
Cc1cc(C(=O)CCl)c(C)n1CCc1ccc(F)cc1	0	0	0	-	-	-
CC(C)Cn1c(N)c(C(=O)NCC2CCCO2)c2nc3ccccc3nc21 (centres undefined)	0	0	0	20	0	0
O=C1OCCC1Sc1nc2cc(Cl)ccc2s1 (centres undefined)	0	0	0	23	0	0
COc1ccc(S(=O)(=O)NCc2cc(-c3ccccc3Cl)no2)cc1	0	0	0	-	-	-
Clc1ccc(OCCSc2nnnn2C2CCCCC2)cc1	0	0	0	22	0	21
OC[C@H]1O[C@@H](n2cnc3c(Nc4ccccc4)ncnc32)[C@H](O)[C@@H]1O	0	0	0	22	0	49
O=C(c1ncc[nH]1)c1cccs1	0	0	-	-	-	-
N=c1c2c(-c3ccccc3)c(-c3ccccc3)n(Cc3ccco3)c2ncn1Cc1ccccc1	56.4	54.2	0	20.5	0	0
Cc1ccc(N2C(N)=C(C#N)C(c3cc(CN4CCOCC4)cs3)C3=C2CC(C)(C)CC3=O)cc1 (centres undefined)	0	0	0	-	-	-
COc1cccc(Nc2nc(NCC3CCCO3)c3ccccc3n2)c1 (centres undefined)	0	0	0	24	21	0
CCN(CC)CCCC(C)NC(=O)c1ccc(C(F)(F)F)cc1 (centres undefined)	0	0	0	-	-	-
Cc1cc(N2CCN(c3ccccc3)CC2)n2c(n1)nc1ccccc12	0	0	0	22.4	0	0
COc1ccc(C(=O)N/C(=C\c2ccco2)C(=O)NC2CCS(=O)(=O)C2)cc1 (centres undefined)	0	0	0	-	-	-
COc1ccccc1C(=O)NCC1(c2ccccc2)CCCC1	0	0	0	-	-	-
COc1ccc(Cn2c(=O)[nH]c3cc(C(=O)N4CCN(c5ccccn5)CC4)ccc3c2=O)cc1	0	0	0	-	-	-
CCCCc1nc2sc3c(=O)n(N)cnc3c2c2c1CCC2	0	0	0	-	-	-
COC(=O)c1ccc(CSc2nc3sc4c(c3c(=O)n2C)CCCC4)o1	0	0	0	18	0	19
Cc1c(C(=O)NCCSCc2cccc(C(F)(F)F)c2)cnn1-c1ccc(F)cc1	0	0	-	-	-	-
SMILES	NPY-Y1 PAM-ag	NPY2 pot ag	NPY Y1 blocker	NPY-Y2 antag	NPY-Y1 antag ct	NPY2 antag conf
N#Cc1c(N2CCN(C(=O)c3ccccc3Cl)CC2)nc(-c2ccccc2)c2c1CCCC2	0	0	0	0	-	-
COc1cccc(N=C2SC(CC(=O)Nc3ccccc3)C(=O)N2Cc2ccccn2)c1 (centres undefined)	0	0	0	-	-	-
CCNC(=O)CSc1nnc(-c2ccccc2)n1-c1ccc(OCC)cc1	0	0	0	0	-	-
Nc1c(C(=O)Nc2ccccc2)sc2nc3c(c(-c4ccco4)c12)CCCC3	0	0	0	0	-	-
O=c1c2ccccc2nc2c3ccccc3c(NCCN3CCOCC3)nn12	0	0	0	20	0	25
CC(=O)c1c(C)n(-c2ccccc2)c2ccc(OCC(O)CN3CCOCC3)cc12 (centres undefined)	0	0	0	0	-	-
COc1cccc(C(=O)Oc2cc3c4c(c2)C(C)=CC(C)(C)N4C(=O)C3=O)c1	0	0	0	46	50	82
CCN(CC)S(=O)(=O)c1cccc(-c2n[nH]c(=S)n2/N=C/c2ccc(Br)cc2)c1	0	0	0	19	0	0
CCC(=O)N1CCN(c2ccc(Cl)cc2NC(=O)Cc2ccccc2)CC1	0	0	0	20.8	0	0
Cc1cccc(OCC(=O)Nc2nonc2NC(=O)COc2cccc(C)c2)c1	0	0	0	0	-	-
CCOC(=O)c1c(-n2cccc2)sc2c1CCCC2=O	0	0	0	25	0	0
CCC1(CC)Cc2ccccc2C(C2=C(O)CC(C)(C)CC2=O)=N1	0	0	0	0	-	-
CN(CC(CC(=O)Nc1nncs1)c1ccccc1)S(=O)(=O)c1ccc(Br)cc1 (centres undefined)	0	0	0	18	0	0
Cc1cccc(/C(N)=N/OC(=O)COc2ccccc2Cl)c1	0	0	0	19	0	0
Cc1cc(Oc2ccc(N)cn2)cc(C)c1Cl	0	0	-	-	-	-
CC1CCCCC1NC(=O)c1ccc(S(=O)(=O)NCc2ccco2)cc1 (centres undefined)	0	0	0	17	0	0
Cc1cc(C)c2cc(C(=O)Nc3ccccc3)[nH]c2c1	0	0	-	-	-	-
CN(C)CC(=O)Nc1nc(-c2ccccc2)cs1	0	0	0	0	-	-
C/C(CCC(=O)OC[C@H]1O[C@H](C#Cc2ccccc2)C=C[C@@H]1Oc1ccc(C)cc1)=N\O[C@@H](C)CN1CCCCc2nc(C)c(C)cc21	0	0	0	22	0	0
COc1ccc(N2CCN(S(=O)(=O)c3ccc(OC)cc3)CC2)cc1	0	0	0	0	-	-
COc1ccccc1C/C(N)=N/OC(=O)COc1ccccc1C	0	0	0	28.5	0	0
COc1ccc(Nc2nc3ccc(OC)cc3s2)cc1	0	0	0	-	-	-
CN(C)CCCn1c(SCC(=O)N2c3ccccc3Sc3ccccc32)nc2ccccc2c1=O	0	0	0	38.8	42.5	77.3
C#CCn1c(S(=O)(=O)Cc2ccc(C)cc2)nc(-c2ccccc2)c1-c1ccccc1	0	0	0	21	0	0
CCCCC(CC)C(=O)NCC(C)NC(=O)C(CC)CCCC (centres undefined)	0	0	0	24	0	0
O=C(NC(Nc1nc2ccc([N+](=O)[O-])cc2s1)(C(F)(F)F)C(F)(F)F)c1cccnc1	48	33	0	18	0	0
COc1ccc(/C=C/C(O)=C2/C(=O)N(C)C3(C)CC2c2ccccc2O3)cc1 (centres undefined)	0	0	0	21	0	0
O=C(N1CCN(c2ccc(F)cc2)CC1)C12CC3CC(CC(C3)C1)C2	0	0	0	0	-	-
COc1cccc(-c2nnc3sc(-c4ccc(C)cc4)nn23)c1	0	0	0	26.3	0	0
Cc1cccc(SCc2noc(C(=O)NCC3CCCO3)c2C(=O)O)c1 (centres undefined)	0	0	0	0	-	-

Source: PubChem (The Scripps Research Institute Molecular Screening Center)
